Published values of several laboratories.
Effect on: cell growth or viability

SMILES	cell line	method	concentration	time	endpoint	value
CSc1ccc(OCc2ncc([N+](=O)[O-])n2C)cc1	THP-1	MTT		72 h	CC50	> 62.5 µM
Cc1cccc2nc(-c3ccc([N+](=O)[O-])o3)[nH]c12	HEp-2	resazurin		72 h	CC50	1.7 µM
C/C=C(/C)C(=O)O[C@@H]1[C@H](OC(C)=O)c2c(ccc3ccc(=O)oc23)OC1(C)C	HEp-2	WST-1			IC50	53.5 µM
O=[N+]([O-])c1ccc(-c2nc3cccc(O)c3[nH]2)o1	HEp-2	resazurin		72 h	CC50	31.6 µM
O=c1oc2c(O)c(O)cc3c(=O)oc4c(O)c(O)cc1c4c23	TZM-bl	MTT		48 h	CC50	469 µg/mL
C=C1C(=O)O[C@H]2[C@H]1CC/C(C)=C/CC[C@@]1(C)O[C@@H]21	THP-1	ATP luminescence		17 h	IC50	8.89 µM
CC(=O)OC1c2c(ccc3ccc(=O)oc23)OC(C)(C)C1OC(=O)C(C)(O)C(C)O (stereo not drawn)	MCF7	WST-1			IC50	6.1 µM
C=C(C)[C@@H]1CC[C@]2(C(=O)O)CC[C@]3(C)[C@H](CC[C@@H]4[C@@]5(C)CC[C@H](O)C(C)(C)[C@@H]5CC[C@]43C)[C@@H]12	WS1			48 h	IC50	36 µM
Cc1cn([C@H]2C[C@H](N=[N+]=[N-])[C@@H](CO)O2)c(=O)[nH]c1=O	TZM-bl	MTT		48 h	CC50	> 200 µg/mL
C/C(=C\C(=O)OCCCCCCCCC(=O)O)C[C@@H]1OC[C@H](C[C@@H]2O[C@H]2[C@@H](C)[C@H](C)O)[C@@H](O)[C@H]1O	TZM-bl				CC50	> 100 µM
C=C(C)C(CC=C(C)C)Cc1c(O)cc(OC)c2c1O[C@H](c1ccc(O)cc1O)CC2=O (single isomer, unassigned; (-))	MCF7	MTT			IC50	23.2 µM
Cc1nc(C(CN)NC(=O)C(=O)Nc2ccc3c(c2)OCO3)sc1CO (stereo not drawn)	TZM-bl	MTS		72 h	CC50	≥ 750 µM
C=C(C)[C@H](CC=C(C)C)Cc1c(O)cc(O)c2c1O[C@H](c1ccc(O)cc1O)CC2=O	MCF7	MTT		48 h	IC50	19.2 µM
CC(=O)O[C@@H]1c2c(ccc3ccc(=O)oc23)OC(C)(C)[C@@H]1OC(=O)C1(C)OC1C (stereo partly drawn)	MCF7	WST-1			IC50	25.1 µM
COc1cccc2c1C(=O)c1c(O)c3c(c(O)c1C2=O)C[C@@](O)(C(=O)CO)C[C@@H]3O[C@H]1C[C@H](N)[C@H](O)[C@H](C)O1	MCF7	MTT	25 µM	48 h	viability	16%
